Columns and labels:
Type in all cases: functional, organism-based
[1] = tested on: Pseudomonas aeruginosa; assay: Susceptibility testing against Pseudomonas aeruginosa PAE_NUH01; R=Resistant
In short: (§1)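 Disk diffusion susceptibility profiling of P. aeruginosa reference and clinical isolates against empirically used antipseudomonal antibiotics. Each isolate was categorised as susceptible, intermediate or resistant.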

[2] = tested on: Pseudomonas aeruginosa; assay: Susceptibility testing against Pseudomonas aeruginosa PAE_NUH02; R=Resistant; in short: as §1
[3] = tested on: Pseudomonas aeruginosa; assay: Susceptibility testing against Pseudomonas aeruginosa PAE_NUH07; R=Resistant; in short: as §1
[4] = tested on: Pseudomonas aeruginosa; assay: Susceptibility testing against Pseudomonas aeruginosa PAE_NUH22; S=Susceptible
In short: (§2)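 Disk diffusion susceptibility profiling against a panel of empirically used antipseudomonal antibiotics. Each strain was categorised as susceptible (S) or intermediate (I).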

[5] = tested on: Pseudomonas aeruginosa; assay: Susceptibility testing against Pseudomonas aeruginosa PAE_NUH23; S=Susceptible; in short: as §2
[6] = tested on: Pseudomonas aeruginosa; assay: Susceptibility testing against Pseudomonas aeruginosa PAE_NUH24; S=Susceptible; in short: as §2
[7] = tested on: Pseudomonas aeruginosa; assay: Susceptibility testing against Pseudomonas aeruginosa PAE_NUH25; S=Susceptible; in short: as §2
[8] = tested on: Pseudomonas aeruginosa; assay: Susceptibility testing against Pseudomonas aeruginosa ATCC 27853; S=Susceptible; in short: as §2
[9] = tested on: Pseudomonas aeruginosa; assay: Susceptibility testing against Pseudomonas aeruginosa PAE_NUH04; S=Susceptible; in short: as §2
[10] = tested on: Pseudomonas aeruginosa; assay: Susceptibility testing against Pseudomonas aeruginosa PAE_NUH05; S=Susceptible; in short: as §2
[11] = tested on: Pseudomonas aeruginosa; assay: Susceptibility testing against Pseudomonas aeruginosa PAE_NUH06; S=Susceptible; in short: as §2
[12] = tested on: Pseudomonas aeruginosa; assay: Susceptibility testing against Pseudomonas aeruginosa PAE_NUH17; S=Susceptible; in short: as §2
[13] = tested on: Pseudomonas aeruginosa; assay: Susceptibility testing against Pseudomonas aeruginosa PAE_NUH18; S=Susceptible; in short: as §2
[14] = tested on: Pseudomonas aeruginosa; assay: Susceptibility testing against Pseudomonas aeruginosa PAE_NUH19; S=Susceptible; in short: as §2
[15] = tested on: Pseudomonas aeruginosa; assay: Susceptibility testing against Pseudomonas aeruginosa PAE_NUH20; S=Susceptible; in short: as §2
[16] = tested on: Pseudomonas aeruginosa; assay: Susceptibility testing against Pseudomonas aeruginosa PAE_NUH21; S=Susceptible; in short: as §2
[17] = tested on: Pseudomonas aeruginosa; assay: Susceptibility testing against Pseudomonas aeruginosa PAE_NUH03; S=Susceptible; in short: as §2
[18] = tested on: Pseudomonas aeruginosa; assay: Susceptibility testing against Pseudomonas aeruginosa PAE_NUH03; R=Resistant; in short: as §1
[19] = tested on: Pseudomonas aeruginosa; assay: Susceptibility testing against Pseudomonas aeruginosa PAE_NUH04; R=Resistant; in short: as §1
[20] = tested on: Pseudomonas aeruginosa; assay: Susceptibility testing against Pseudomonas aeruginosa PAE_NUH05; R=Resistant; in short: as §1
[21] = tested on: Pseudomonas aeruginosa; assay: Susceptibility testing against Pseudomonas aeruginosa PAE_NUH06; R=Resistant; in short: as §1
[22] = tested on: Pseudomonas aeruginosa; assay: Susceptibility testing against Pseudomonas aeruginosa PAE_NUH07; I=Intermediate; in short: as §1
[23] = tested on: Pseudomonas aeruginosa; assay: Susceptibility testing against Pseudomonas aeruginosa PAE_NUH18; I=Intermediate; in short: as §1
[24] = tested on: Pseudomonas aeruginosa; assay: Susceptibility testing against Pseudomonas aeruginosa PAE_NUH23; I=Intermediate; in short: as §1
[25] = tested on: Pseudomonas aeruginosa; assay: Susceptibility testing against Pseudomonas aeruginosa PAE_NUH24; I=Intermediate; in short: as §1
[26] = tested on: Pseudomonas aeruginosa; assay: Susceptibility testing against Pseudomonas aeruginosa PAE_NUH01; S=Susceptible; in short: as §2
[27] = tested on: Pseudomonas aeruginosa; assay: Susceptibility testing against Pseudomonas aeruginosa PAE_NUH02; S=Susceptible; in short: as §2
[28] = tested on: Pseudomonas aeruginosa; assay: Susceptibility testing against Pseudomonas aeruginosa PAE_NUH07; S=Susceptible; in short: as §2
[29] = tested on: Pseudomonas aeruginosa; assay: Susceptibility testing against Pseudomonas aeruginosa ATCC 27853; R=Resistant; in short: as §1
[30] = tested on: Pseudomonas aeruginosa; assay: Susceptibility testing against Pseudomonas aeruginosa PAE_NUH18; R=Resistant; in short: as §1
[31] = tested on: Pseudomonas aeruginosa; assay: Susceptibility testing against Pseudomonas aeruginosa PAE_NUH19; R=Resistant; in short: as §1
[32] = tested on: Pseudomonas aeruginosa; assay: Susceptibility testing against Pseudomonas aeruginosa PAE_NUH25; R=Resistant; in short: as §1
[33] = tested on: Pseudomonas aeruginosa; assay: Susceptibility testing against Pseudomonas aeruginosa PAE_NUH21; I=Intermediate; in short: as §2
[34] = tested on: Pseudomonas aeruginosa; assay: Susceptibility testing against Pseudomonas aeruginosa PAE_NUH22; I=Intermediate; in short: as §2

With CCN1CCN(C(=O)N[C@@H](C(=O)N[C@@H]2C(=O)N3[C@@H]2SC(C)(C)[C@@H]3C(=O)O)c2ccccc2)C(=O)C1=O.C[C@]1(Cn2ccnn2)[C@H](C(=O)O)N2C(=O)C[C@H]2S1(=O)=O the Activity [1] was “Resistant”, the Activity [2] was “Resistant” and the Activity [3] was “Resistant”. The Activity [4] was “Susceptible”, the Activity [5] was “Susceptible” and the Activity [6] was “Susceptible”. For the same compound, the Activity [7] was “Susceptible”, the Activity [8] was “Susceptible” and the Activity [9] was “Susceptible”. The Activity [10] was “Susceptible”, the Activity [11] was “Susceptible” and the Activity [12] was “Susceptible”. For the same compound, the Activity [13] was “Susceptible”, the Activity [14] was “Susceptible” and the Activity [15] was “Susceptible”. For the same compound, the Activity [16] was “Susceptible” and the Activity [17] was “Susceptible”.
For CC(C)(O/N=C(\C(=O)N[C@@H]1C(=O)N2C(C(=O)[O-])=C(C[n+]3ccccc3)CS[C@H]12)c1csc(N)n1)C(=O)O, the Activity [1] was “Resistant”, the Activity [2] was “Resistant” and the Activity [18] was “Resistant”. For the same compound, the Activity [19] was “Resistant”, the Activity [20] was “Resistant” and the Activity [21] was “Resistant”. For the same compound, the Activity [4] was “Susceptible”, the Activity [5] was “Susceptible” and the Activity [6] was “Susceptible”. For the same compound, the Activity [7] was “Susceptible”, the Activity [22] was “I” and the Activity [8] was “Susceptible”. For the same compound, the Activity [12] was “Susceptible”, the Activity [13] was “Susceptible” and the Activity [14] was “Susceptible”. The Activity [15] was “Susceptible” and the Activity [16] was “Susceptible”.
For GENTAMICIN, the Activity [1] was “Resistant”, the Activity [2] was “Resistant” and the Activity [18] was “Resistant”. The Activity [19] was “Resistant”, the Activity [20] was “Resistant” and the Activity [21] was “Resistant”. For the same compound, the Activity [3] was “Resistant”, the Activity [4] was “Susceptible” and the Activity [7] was “Susceptible”. The Activity [23] was “I”, the Activity [24] was “I” and the Activity [25] was “I”. For the same compound, the Activity [8] was “Susceptible”, the Activity [12] was “Susceptible” and the Activity [14] was “Susceptible”. The Activity [15] was “Susceptible” and the Activity [16] was “Susceptible”.
In the case of CC(O)[C@H]1C(=O)N2C(C(=O)O)=C(SCCNC=N)C[C@H]12 (single isomer, unassigned), the Activity [4] is reported as “Susceptible”, the Activity [5] is reported as “Susceptible” and the Activity [6] is reported as “Susceptible”. For the same compound, the Activity [7] was “Susceptible”, the Activity [8] was “Susceptible” and the Activity [26] was “Susceptible”. The Activity [27] was “Susceptible”, the Activity [9] was “Susceptible” and the Activity [10] was “Susceptible”. For the same compound, the Activity [11] was “Susceptible”, the Activity [28] was “Susceptible” and the Activity [12] was “Susceptible”. The Activity [13] was “Susceptible”, the Activity [14] was “Susceptible” and the Activity [15] was “Susceptible”. For the same compound, the Activity [16] was “Susceptible” and the Activity [17] was “Susceptible”.
O=C(N[C@H](CO)[C@H](O)c1ccc([N+](=O)[O-])cc1)C(Cl)Cl was tested, and the Activity [29] was “Resistant”, the Activity [1] was “Resistant” and the Activity [2] was “Resistant”. The Activity [18] was “Resistant”, the Activity [19] was “Resistant” and the Activity [20] was “Resistant”. For the same compound, the Activity [21] was “Resistant”, the Activity [3] was “Resistant” and the Activity [30] was “Resistant”. The Activity [31] was “Resistant”, the Activity [32] was “Resistant” and the Activity [33] was “I”. For the same compound, the Activity [34] was “I”, the Activity [24] was “I” and the Activity [25] was “I”. For the same compound, the Activity [12] was “Susceptible” and the Activity [15] was “Susceptible”.

Reference: ChEMBL document CHEMBL1143542, “Structure-activity relationships of bivalent aminoglycosides and evaluation of their microbiological activities” (2005)
